Test results published in ChEMBL document CHEMBL3044872, “Synthesis and quantitative structure-activity relationships of fluorine-containing 4,4-dihydroxylmethyl-2-aryliminooxazo(thiazo)lidines as trehalase inhibitors” (J Agric Food Chem, 2001).
pIC50: −log10 of the molar value.

Columns and labels:
Drosophila melanogaster [1] = test: Larvicidal activity against Drosophila melanogaster at 200 ppm relative to control; format: functional
How it was run: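 One hundred wild-type eggs placed on 8 cm3 yeast/corn meal/agar medium containing compound at 200 ppm, dissolved in DMSO.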

Uncharacterized protein = target: T1, Uncharacterized protein (Sus scrofa, UniProt I3LIR5); test: Inhibition of Sus scrofa (pig) trehalase using trehaloase as substrate incubated for 15 min prior to substrate addition measured after 1.5 hr by spectrophotometric analysis
T1 sequence (I3LIR5 whole entry): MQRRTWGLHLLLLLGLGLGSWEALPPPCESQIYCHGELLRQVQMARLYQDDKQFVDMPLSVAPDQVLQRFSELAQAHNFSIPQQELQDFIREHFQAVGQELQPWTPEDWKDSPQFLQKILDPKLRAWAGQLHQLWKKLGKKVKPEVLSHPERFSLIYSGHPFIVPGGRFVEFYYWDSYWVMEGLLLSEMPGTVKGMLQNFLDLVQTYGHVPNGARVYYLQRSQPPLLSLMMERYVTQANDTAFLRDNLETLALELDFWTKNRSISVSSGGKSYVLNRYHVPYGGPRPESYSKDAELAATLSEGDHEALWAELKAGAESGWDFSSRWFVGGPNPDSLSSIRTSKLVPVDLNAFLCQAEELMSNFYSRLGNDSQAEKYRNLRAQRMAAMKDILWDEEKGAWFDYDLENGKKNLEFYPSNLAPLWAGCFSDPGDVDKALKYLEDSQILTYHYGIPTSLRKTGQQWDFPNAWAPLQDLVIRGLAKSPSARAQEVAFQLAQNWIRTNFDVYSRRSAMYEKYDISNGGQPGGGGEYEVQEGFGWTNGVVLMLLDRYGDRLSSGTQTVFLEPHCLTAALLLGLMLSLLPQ
How it was run: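 Porcine trehalase (1.08 µg) in […], pH 5.5, preincubated with compound in DMSO for 15 min at 37 °C. […] added, then incubated 1.5 h at 37 °C. Stopped with Ba(OH)2/Zn(OH)2 and centrifuged. Glucose measured by glucose oxidase/peroxidase/ABTS (30 min, room temperature), A660, against a glucose standard curve. At least 5 concentrations; expressed as pIC50.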

Drosophila melanogaster [2] = test: Insecticidal activity against adult Drosophila melanogaster cultured on compound-treated corn media assessed as inhibition of flight at 200 ppm after 48 hr relative to control; format: functional
How it was run: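 Wild-type adult flies fed corn medium containing compound for 48 h. Flies ether-anesthetized for 2 min and glued by the abdomen to the arm of a computer-monitored flight mill; flown at 25 °C under natural light. Inhibition % = (1 − treated flight distance/untreated flight distance) × 100.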

Trehalase = target: T2, Trehalase (Bombyx mori, UniProt P32358); test: Inhibition of Bombyx mori trehalase
T2 sequence (P32358 whole entry): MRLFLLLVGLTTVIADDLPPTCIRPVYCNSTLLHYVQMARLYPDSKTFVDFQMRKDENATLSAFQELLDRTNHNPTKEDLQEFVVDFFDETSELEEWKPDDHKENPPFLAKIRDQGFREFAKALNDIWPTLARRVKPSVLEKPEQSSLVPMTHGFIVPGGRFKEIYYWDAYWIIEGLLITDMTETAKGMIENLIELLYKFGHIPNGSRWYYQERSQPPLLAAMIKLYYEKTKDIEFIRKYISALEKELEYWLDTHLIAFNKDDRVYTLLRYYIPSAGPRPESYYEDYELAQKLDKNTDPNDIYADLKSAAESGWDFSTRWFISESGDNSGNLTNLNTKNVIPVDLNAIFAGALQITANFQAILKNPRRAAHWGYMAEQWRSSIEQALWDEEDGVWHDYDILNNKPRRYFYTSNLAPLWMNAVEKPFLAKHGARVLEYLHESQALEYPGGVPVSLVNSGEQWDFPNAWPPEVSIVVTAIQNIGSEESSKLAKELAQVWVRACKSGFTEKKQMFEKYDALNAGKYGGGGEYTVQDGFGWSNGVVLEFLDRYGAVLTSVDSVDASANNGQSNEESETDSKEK

Row | Structure (SMILES) | Activity (Drosophila melanogaster [1]) | pIC50 (Uncharacterized protein) | inhibition at 200 ppm (Drosophila melanogaster [2]) | pIC50 (Trehalase)
1 | OCC1(CO)CO/C(=N\c2ccccc2F)N1 | 45.2% | 4.12 | 30.7% | –
2 | OCC1(CO)CS/C(=N\c2ccccc2F)N1 | 66.5% | 3.08 | 45.4% | –
3 | OCC1(CO)CO/C(=N\c2ccc(F)cc2)N1 | 56.3% | 3.58 | 35.7% | –
4 | OCC1(CO)CS/C(=N\c2ccc(F)cc2)N1 | 60.4% | 3.24 | 37.2% | –
5 | OCC1(CO)CO/C(=N\c2ccc(F)cc2F)N1 | 17.2% | 3.05 | 2.7% | –
6 | OCC1(CO)CS/C(=N\c2ccc(F)cc2F)N1 | 35.1% | 2.21 | 1.7% | –
7 | OCC1(CO)CO/C(=N\c2ccc(F)c(Cl)c2)N1 | 65% | 4.45 | 37.2% | –
8 | OCC1(CO)CS/C(=N\c2ccc(F)c(Cl)c2)N1 | 76% | 3.62 | 49.7% | –
9 | OCC1(CO)CO/C(=N\c2ccc(F)c(F)c2F)N1 | 50.4% | 4.07 | 16.6% | –
10 | OCC1(CO)CS/C(=N\c2ccc(F)c(F)c2F)N1 | 65.3% | 3.15 | 26.9% | –
11 | OC[C@H]1O[C@H](NC2=N[C@@H]3[C@H](O2)[C@@H](O)[C@H](O)[C@]3(O)CO)[C@H](O)[C@@H](O)[C@@H]1O [TREHAZOLIN] | – | – | – | 7.31
